Test results from ChEMBL document CHEMBL4325889, “Natural products hybrids: 3,5,4'-Trimethoxystilbene-5,6,7-trimethoxyflavone chimeric analogs as potential cytotoxic agents against diverse human cancer cells” (Eur J Med Chem, 2019).

Experiments:
Assay type in all cases: functional
Malme-3M = experiment: Growth inhibition of human MALME-3M cells at 10 uM after 48 hrs by SRB assay relative to control; details: read-out: GI
Procedure, shortened: (§1)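 Screened at the National Cancer Institute by the standard NCI protocol using the sulforhodamine B assay, which measures cellular protein. Single dose of 10 µM. Result is percent growth inhibition; values above 100% mean cell number fell below the initial population. Values are the average of duplicates.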

UACC-62 = experiment: Growth inhibition of human UACC62 cells at 10 uM after 48 hrs by SRB assay relative to control; details: UACC-62, 48 h, read-out: GI
Procedure, shortened: (§2)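 NCI screen against its human cancer cell line panel by the standard NCI protocol, SRB protein stain. Single dose of 10 μM. Percent growth inhibition versus control; values above 100% mean the cell population fell below the starting number. Each value is the mean of duplicates.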

IGROV-1 = experiment: Growth inhibition of human IGROV1 cells at 10 uM after 48 hrs by SRB assay relative to control; details: IGROV-1, 48 h, read-out: GI; procedure, shortened: as §1
NCI/ADR-RES = experiment: Growth inhibition of human NCI/ADR-RES cells at 10 uM after 48 hrs by SRB assay relative to control; details: read-out: GI; procedure, shortened: as §1
NCI-H322M = experiment: Growth inhibition of human NCI-H322M cells at 10 uM after 48 hrs by SRB assay relative to control; details: read-out: GI; procedure, shortened: as §1
OVCAR-3 = experiment: Growth inhibition of human OVCAR3 cells at 10 uM after 48 hrs by SRB assay relative to control; details: OVCAR-3, 48 h, read-out: GI; procedure, shortened: as §1
COLO 205 = experiment: Growth inhibition of human COLO205 cells at 10 uM after 48 hrs by SRB assay relative to control; details: COLO 205, 48 h, read-out: GI; procedure, shortened: as §1
HOP-92 = experiment: Growth inhibition of human HOP92 cells at 10 uM after 48 hrs by SRB assay relative to control; details: HOP-92, 48 h, read-out: GI; procedure, shortened: as §1
NCI-H23 = experiment: Growth inhibition of human NCI-H23 cells at 10 uM after 48 hrs by SRB assay relative to control; details: NCI-H23, 48 h, read-out: GI; procedure, shortened: as §1
HCC 2998 = experiment: Growth inhibition of human HCC2998 cells at 10 uM after 48 hrs by SRB assay relative to control; details: HCC 2998, 48 h, read-out: GI; procedure, shortened: as §1
K562 = experiment: Growth inhibition of human K562 cells at 10 uM after 48 hrs by SRB assay relative to control; details: K562, 48 h, read-out: GI; procedure, shortened: as §1
DU-145 = experiment: Growth inhibition of human DU145 cells at 10 uM after 48 hrs by SRB assay relative to control; details: DU-145, 48 h, read-out: GI; procedure, shortened: as §1
SF-539 = experiment: Growth inhibition of human SF539 cells at 10 uM after 48 hrs by SRB assay relative to control; details: SF-539, 48 h, read-out: GI; procedure, shortened: as §1
SK-MEL-28 = experiment: Growth inhibition of human SK-MEL-28 cells at 10 uM after 48 hrs by SRB assay relative to control; details: SK-MEL-28, 48 h, read-out: GI; procedure, shortened: as §1
CCRF-CEM = experiment: Growth inhibition of human CCRF-CEM cells at 10 uM after 48 hrs by SRB assay relative to control; details: read-out: GI; procedure, shortened: as §1
Hs-578T = experiment: Growth inhibition of human Hs 578T cells at 10 uM after 48 hrs by SRB assay relative to control; details: read-out: GI; procedure, shortened: as §1
CAKI-1 = experiment: Growth inhibition of human Caki1 cells at 10 uM after 48 hrs by SRB assay relative to control; details: CAKI-1, 48 h, read-out: GI; procedure, shortened: as §1
OVCAR-4 = experiment: Growth inhibition of human OVCAR4 cells at 10 uM after 48 hrs by SRB assay relative to control; details: OVCAR-4, 48 h, read-out: GI; procedure, shortened: as §1
SF-295 = experiment: Growth inhibition of human SF295 cells at 10 uM after 48 hrs by SRB assay relative to control; details: SF-295, 48 h, read-out: GI; procedure, shortened: as §1
MCF7 = experiment: Growth inhibition of human MCF7 cells at 10 uM after 48 hrs by SRB assay relative to control; details: MCF7, 48 h, read-out: GI; procedure, shortened: as §1
HL-60(TB) = experiment: Growth inhibition of human HL-60(TB) cells at 10 uM after 48 hrs by SRB assay relative to control; details: HL-60, 48 h, read-out: GI
Procedure, shortened: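 Run at NCI under its standard single-dose protocol against a leukemia cell panel. Cells were exposed to 10 µM; growth was read by sulforhodamine B staining of cellular protein and expressed as % growth inhibition versus untreated control. Values above 100% mean the cell population fell below the starting count (cytocidal). Each value is the average of duplicates.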

SNB-19 = experiment: Growth inhibition of human SNB19 cells at 10 uM after 48 hrs by SRB assay relative to control; details: SNB-19, 48 h, read-out: GI; procedure, shortened: as §2
RPMI-8226 = experiment: Growth inhibition of human RPMI8226 cells at 10 uM after 48 hrs by SRB assay relative to control; details: RPMI-8226, 48 h, read-out: GI; procedure, shortened: as §1
SK-MEL-5 = experiment: Growth inhibition of human SK-MEL-5 cells at 10 uM after 48 hrs by SRB assay relative to control; details: SK-MEL-5, 48 h, read-out: GI; procedure, shortened: as §1
SNB-75 = experiment: Growth inhibition of human SNB75 cells at 10 uM after 48 hrs by SRB assay relative to control; details: SNB-75, 48 h, read-out: GI; procedure, shortened: as §2
U-251 = experiment: Growth inhibition of human U251 cells at 10 uM after 48 hrs by SRB assay relative to control; details: U-251, 48 h, read-out: GI; procedure, shortened: as §2
HCT-116 = experiment: Growth inhibition of human HCT116 cells at 10 uM after 48 hrs by SRB assay relative to control; details: HCT-116, 48 h, read-out: GI; procedure, shortened: as §1
HT-29 = experiment: Growth inhibition of human HT-29 cells at 10 uM after 48 hrs by SRB assay relative to control; details: HT-29, 48 h, read-out: GI; procedure, shortened: as §1
UACC-257 = experiment: Growth inhibition of human UACC257 cells at 10 uM after 48 hrs by SRB assay relative to control; details: UACC-257, 48 h, read-out: GI; procedure, shortened: as §2
HOP-62 = experiment: Growth inhibition of human HOP62 cells at 10 uM after 48 hrs by SRB assay relative to control; details: HOP-62, 48 h, read-out: GI; procedure, shortened: as §1
UO-31 = experiment: Growth inhibition of human UO31 cells at 10 uM after 48 hrs by SRB assay relative to control; details: UO-31, 48 h, read-out: GI; procedure, shortened: as §2
SN12C = experiment: Growth inhibition of human SN12C cells at 10 uM after 48 hrs by SRB assay relative to control; details: read-out: GI; procedure, shortened: as §1
MDA-MB-435 = experiment: Growth inhibition of human MDA-MB-435 cells at 10 uM after 48 hrs by SRB assay relative to control; details: MDA-MB-435, 48 h, read-out: GI; procedure, shortened: as §1

In the case of `COc1cc2oc(-c3cccc(NC(=O)c4ccc5c(c4)OCO5)c3)cc(=O)c2c(O)c1OC`, the inhibition of growth at 10 µM (Malme-3M) is reported as 7.67%, the inhibition of growth at 10 µM (UACC-62) is reported as 41.4% and the inhibition of growth at 10 µM (IGROV-1) is reported as 5.56%. It also gave an inhibition of growth at 10 µM (NCI/ADR-RES) of 14.8%, an inhibition of growth at 10 µM (NCI-H322M) of 15.7% and an inhibition of growth at 10 µM (OVCAR-3) of -4.7%. For the same compound, the inhibition of growth at 10 µM (COLO 205) was 2.46%, the inhibition of growth at 10 µM (HOP-92) was 38.5% and the inhibition of growth at 10 µM (NCI-H23) was 13.4%. The inhibition of growth at 10 µM (HCC 2998) was 9.76%, the inhibition of growth at 10 µM (K562) was 15% and the inhibition of growth at 10 µM (DU-145) was 2.12%. For the same compound, the inhibition of growth at 10 µM (SF-539) was 77.4%, the inhibition of growth at 10 µM (SK-MEL-28) was 15.2% and the inhibition of growth at 10 µM (CCRF-CEM) was 11.7%. It also gave an inhibition of growth at 10 µM (Hs-578T) of 26.1%, an inhibition of growth at 10 µM (CAKI-1) of 34.4% and an inhibition of growth at 10 µM (OVCAR-4) of 25.8%. The inhibition of growth at 10 µM (SF-295) was 19%, the inhibition of growth at 10 µM (MCF7) was 11.4% and the inhibition of growth at 10 µM (HL-60(TB)) was 14%. The inhibition of growth at 10 µM (SNB-19) was 33.8%, the inhibition of growth at 10 µM (RPMI-8226) was 20.6% and the inhibition of growth at 10 µM (SK-MEL-5) was 25.9%. It also gave an inhibition of growth at 10 µM (SNB-75) of 47.6%, an inhibition of growth at 10 µM (U-251) of 27.1% and an inhibition of growth at 10 µM (HCT-116) of 21%. It also gave an inhibition of growth at 10 µM (HT-29) of 15.6%, an inhibition of growth at 10 µM (UACC-257) of 17.2% and an inhibition of growth at 10 µM (HOP-62) of 47.9%. For the same compound, the inhibition of growth at 10 µM (UO-31) was 15.8%, the inhibition of growth at 10 µM (SN12C) was 9.48% and the inhibition of growth at 10 µM (MDA-MB-435) was 5.39%.
`COc1cc2oc(-c3cccc(C(=O)Nc4ccccc4)c3)cc(=O)c2c(O)c1OC` gave an inhibition of growth at 10 µM (Malme-3M) of 35.5%, an inhibition of growth at 10 µM (UACC-62) of 61.1% and an inhibition of growth at 10 µM (IGROV-1) of 14.6%. For the same compound, the inhibition of growth at 10 µM (NCI/ADR-RES) was 20.9%, the inhibition of growth at 10 µM (NCI-H322M) was 33.6% and the inhibition of growth at 10 µM (OVCAR-3) was 29.9%. For the same compound, the inhibition of growth at 10 µM (COLO 205) was 7.73%, the inhibition of growth at 10 µM (HOP-92) was 94.7% and the inhibition of growth at 10 µM (NCI-H23) was 13.1%. The inhibition of growth at 10 µM (HCC 2998) was 10.3%, the inhibition of growth at 10 µM (K562) was 2.93% and the inhibition of growth at 10 µM (DU-145) was 34.4%. It also gave an inhibition of growth at 10 µM (SF-539) of 80.6%, an inhibition of growth at 10 µM (SK-MEL-28) of 12.6% and an inhibition of growth at 10 µM (CCRF-CEM) of -0.19%. The inhibition of growth at 10 µM (Hs-578T) was 88.9%, the inhibition of growth at 10 µM (CAKI-1) was 51.1% and the inhibition of growth at 10 µM (OVCAR-4) was 120%. It also gave an inhibition of growth at 10 µM (SF-295) of 30%, an inhibition of growth at 10 µM (MCF7) of 21.9% and an inhibition of growth at 10 µM (HL-60(TB)) of 7.3%. For the same compound, the inhibition of growth at 10 µM (SNB-19) was 42.3%, the inhibition of growth at 10 µM (RPMI-8226) was 16.5% and the inhibition of growth at 10 µM (SK-MEL-5) was 28.3%. It also gave an inhibition of growth at 10 µM (SNB-75) of 78.2%, an inhibition of growth at 10 µM (U-251) of 63.1% and an inhibition of growth at 10 µM (HCT-116) of 53.7%. It also gave an inhibition of growth at 10 µM (HT-29) of 45.9%, an inhibition of growth at 10 µM (UACC-257) of 15.7% and an inhibition of growth at 10 µM (HOP-62) of 91.1%. The inhibition of growth at 10 µM (UO-31) was 40.3%, the inhibition of growth at 10 µM (SN12C) was 25.2% and the inhibition of growth at 10 µM (MDA-MB-435) was 41.7%.
